The target in series [1] is Human immunodeficiency virus type 1 integrase (Human immunodeficiency virus 1, UniProt Q7ZJM1). The series can be described thus: Inhibition of HIV 3B integrase strand transfer activity. The method, boiled down:
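IN expressed in E. coli BL21(DE3) by IPTG induction. 600 nM IN in HEPES pH 7.5, 10 mM MnCl2, 1 mM DTT, 10% glycerol, BSA, Brij-35 preincubated 10 min at room temperature with inhibitor or DMSO; 50 nM annealed 5'-biotin/3'-cy5 duplex DNA added, 2 h 37 °C. Product captured on streptavidin plate, washed, eluted with formamide, fluorescence read.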

Series [2] in a line: Therapeutic index, ratio of TC50 for human CEM-SS cells to EC50 for HIV1 3B. Type of series: cell-based. Particulars: read-out: TI. The essentials: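 TI calculated as TC50/EC50 from the 6-day CEM-SS cytoprotection assay (HIV-1 IIIB; MTS or XTT dye reduction) and matching compound-only toxicity wells.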
For series [3], the target named is Human immunodeficiency virus type 1 reverse transcriptase (Human immunodeficiency virus 1, UniProt Q72547). The series can be described thus: Inhibition of HIV 3B reverse transcriptase using [3H]TTP as a tracer by scintillation counting.
The test system of series [4] is Human immunodeficiency virus 1. The series can be described thus: Antiviral activity against HIV1 3B infected in human CEM-SS cells assessed as inhibition of virus-induced cytopathic effect after 6 days by MTS assay. Format: functional, organism-based. As to conditions: Human immunodeficiency virus 1, 3B, 144 h. The method, boiled down:
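CEM-SS cells mixed with pre-titered HIV-1 IIIB (virus control wells lose 70–95% viability) in presence of compound, incubated 6 days; cytoprotection read by MTS or XTT dye reduction. Plates held cell, virus, compound toxicity and colorimetric controls; AZT positive control. EC50 = concentration inhibiting virus replication by 50%.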

Series [5] in a line: Cytotoxicity against human CEM-SS cells after 6 days by MTS assay. Particulars: read-out: TC50. Format: cell-based.
Series [6] addresses Human immunodeficiency virus type 1 reverse transcriptase (Human immunodeficiency virus 1) (UniProt Q72547). The series can be described thus: Inhibition of HIV 3B reverse transcriptase at 10 uM using [3H]TTP as a tracer by scintillation counting. The essentials: (§1)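 Resin-bound poly(A) template in scintillation format incubated with compound and [3H]-TTP tracer; reaction started by adding RT enzyme, run 3 h at 37 °C, quenched with stop buffer; incorporated [3H]-TTP counted 1 min per sample on a beta counter.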

Series [7] concerns Human immunodeficiency virus 1. The series can be described thus: Antiviral activity against HIV1 3B infected in human CEM-SS cells assessed as reduction in virus-induced cytopathic effect at 10 uM after 6 days by MTS assay. Format: functional. On the technique in general: Cytopathic effects are the visible damage that an infection or toxin causes in cultured cells.
The target in series [8] is Human immunodeficiency virus type 1 reverse transcriptase (Human immunodeficiency virus 1) (UniProt Q72547). The series can be described thus: Inhibition of HIV 3B reverse transcriptase at 100 uM using [3H]TTP as a tracer by scintillation counting. The method, boiled down:
as §1

Active and inactive are the calls of the source. No cut-off for these calls is given here.

Sequence of Human immunodeficiency virus type 1 integrase (Q7ZJM1 whole entry): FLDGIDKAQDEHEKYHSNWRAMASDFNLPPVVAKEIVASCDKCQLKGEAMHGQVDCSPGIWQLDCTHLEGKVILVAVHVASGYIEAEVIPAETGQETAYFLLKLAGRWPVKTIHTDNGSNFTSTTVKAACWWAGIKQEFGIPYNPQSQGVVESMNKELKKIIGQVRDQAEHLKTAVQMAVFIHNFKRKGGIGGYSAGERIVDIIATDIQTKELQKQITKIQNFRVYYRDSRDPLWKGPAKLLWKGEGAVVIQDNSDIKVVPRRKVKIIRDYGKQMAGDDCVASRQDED

The term IC50 denotes the concentration needed to halve the response being measured. As a reminder, the EC50 is the midpoint of the concentration-response curve. As for `Cc1cc(C)cc(Cc2c(C(C)C)c(=O)[nH]c(=O)n2COCc2ccc(Cc3cccc(C(=O)/C=C(\O)C(=O)O)c3)cc2)c1`, the figures for the IC50 in series [1] and in series [3] were 22 µM and 0.1 µM, respectively. The selectivity ratio in series [2] stood at 560. In series [4], the EC50 worked out at 0.17 µM. Also, the CC50 at 144 h in series [5] was 96 µM.
For `CC(C)c1c(Cc2ccccc2)n(COCc2ccc(Cc3cccc(C(=O)/C=C(\O)C(=O)O)c3)cc2)c(=O)[nH]c1=O` the same measures were 11 µM, 0.16 µM, > 220, 0.46 µM and > 100 µM.
As to `CCc1c(Cc2cc(C)cc(C)c2)n(COCc2ccc(Cc3cccc(C(=O)/C=C(\O)C(=O)O)c3)cc2)c(=O)[nH]c1=O`, the IC50 was found to be 14 µM in series [1] and 0.028 µM in series [3]. Besides, the selectivity ratio in series [2] was > 710. Besides, the EC50 in series [4] stood at 0.014 µM. Further, in series [5], the CC50 at 144 h is > 100 µM.
What is called inhibition is the share of the control response that was lost under treatment. For `CCc1c(Cc2ccccc2)nc(SCc2ccc(C(=O)/C=C(\O)C(=O)O)cc2)[nH]c1=O`, the inhibition in series [6] and in series [8] was 0% in each case. Moreover, the outcome in series [7] was inactive. In series [1], the IC50 was > 100 µM.
For the compound `CCc1c(Cc2ccccc2)nc(SCc2ccc(Cc3cccc(C(=O)/C=C(\O)C(=O)O)c3)cc2)[nH]c1=O`, the inhibition in series [6] and in series [8] was 0% each time. Besides, the outcome in series [7] was inactive. In addition, the IC50 in series [1] was > 100 µM.
Consider `CC(C)c1c(Cc2ccccc2)[nH]c(=O)n(CCCCc2ccc(C(=O)/C=C(\O)C(=O)O)cc2)c1=O`, for which the inhibition in series [6] and in series [8] was 0% throughout. Further, in series [7], the Activity is reported as 0%. Also, half-maximal inhibition in series [1] (IC50) was put at 37 µM.
Regarding `CC(C)c1c(Cc2ccccc2)[nH]c(=O)n(CCCCCCc2ccc(C(=O)/C=C(\O)C(=O)O)cc2)c1=O`, the inhibition in series [6] and in series [8] was 0% throughout. Further, the Activity in series [7] is 9%. For the same compound, in series [1], the IC50 is > 100 µM.
With `CC(C)c1c(Cc2ccccc2)[nH]c(=O)n(CCCc2ccc(C(=O)/C=C(\O)C(=O)O)cc2)c1=O`, the inhibition in series [6] and in series [8] was 0% throughout. Further, in series [7], the Activity is reported as 0.6%. The compound further yielded an IC50 in series [1] of 12 µM.
On to `CC(C)c1c(Cc2ccccc2)n(COCCCc2ccc(C(=O)/C=C(\O)C(=O)O)cc2)c(=O)[nH]c1=O`, for which the inhibition in series [6] and in series [8] was 100% each time. Moreover, the Activity in series [7] came out at 91%. In addition, the IC50 in series [1] worked out at 8.2 µM.
With `CC(C)c1c(Cc2ccccc2)n(COCCc2ccc(C(=O)/C=C(\O)C(=O)O)cc2)c(=O)[nH]c1=O`, the inhibition in series [6] and in series [8] was 100% in each case. In series [7], the Activity was 100%. Besides, in series [1], the IC50 stood at 7.4 µM.
As for `CC(C)c1c(Cc2ccccc2)[nH]c(=O)n(CCc2ccc(C(=O)/C=C(\O)C(=O)O)cc2)c1=O`, the inhibition in series [6] and in series [8] was 0% each time. Moreover, the Activity in series [7] was 28%. The compound also showed a half-inhibitory concentration (IC50) in series [1] of 8 µM.
For the compound `CCc1c(Cc2ccccc2)n(COCc2ccc(Cc3cccc(C(=O)/C=C(\O)C(=O)O)c3)cc2)c(=O)[nH]c1=O`, the IC50 amounted to 16 µM in series [1] and 0.71 µM in series [3]. Besides, the selectivity ratio in series [2] was determined as 56. Besides, the EC50 in series [4] was determined as 0.56 µM. Besides, the CC50 at 144 h in series [5] was determined as 32 µM.

Values taken from ChEMBL document CHEMBL1166013, “Pharmacophore and structure-activity relationships of integrase inhibition within a dual inhibitor scaffold of HIV reverse transcriptase and integrase” (Bioorg Med Chem, 2010).
